Ratio Ki and Ki data for 22 compounds are collected here from ChEMBL document CHEMBL3351655, “Scaffold decoration at positions 5 and 8 of 1,2,4-triazolo[1,5-c]pyrimidines to explore the antagonist profiling on adenosine receptors: a preliminary structure-activity relationship study” (J Med Chem, 2014).

What is called Ki is a dissociation constant, usually derived from enzyme kinetics or from competition with a known ligand.

Assay [1] relates to CHO. The assay can be described thus: Selectivity ratio of Ki for human adenosine A1 receptor expressed in CHO cells to Ki for human adenosine A2A receptor expressed in CHO cells. In kind it is cell-based.
Assay [2] relates to CHO. The assay can be described thus: Selectivity ratio of Ki for human adenosine A2A receptor expressed in CHO cells to Ki for human adenosine A3 receptor expressed in CHO cells. Type of assay: cell-based.
In another assay the target is Adenosine receptor A2a (Homo sapiens, UniProt P29274). Kind of assay: Displacement of [3H]NECA from human adenosine A2A receptor expressed in CHO cells. In kind it is cell-based. Background: In a radioligand displacement assay an active substance lowers the binding of a labelled ligand.
For another assay, the target named is T1, Adenosine receptor A1 (Homo sapiens, UniProt P30542).
T1 sequence (P30542 whole entry): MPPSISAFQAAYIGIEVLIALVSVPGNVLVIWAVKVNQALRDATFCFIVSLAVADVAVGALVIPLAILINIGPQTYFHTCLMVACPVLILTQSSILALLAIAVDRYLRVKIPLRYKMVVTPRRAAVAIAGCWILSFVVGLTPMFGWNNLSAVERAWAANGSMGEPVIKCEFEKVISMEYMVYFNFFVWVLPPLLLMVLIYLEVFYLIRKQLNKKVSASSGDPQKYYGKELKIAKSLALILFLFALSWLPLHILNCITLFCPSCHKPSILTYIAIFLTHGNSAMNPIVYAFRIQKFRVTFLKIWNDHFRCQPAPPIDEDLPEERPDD
The assay can be described thus: Displacement of [3H]CCPA from human adenosine A1 receptor expressed in CHO cells. In kind it is cell-based. Put shortly:
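Stably transfected CHO cells were homogenised and spun at 1000g to remove nuclei and fragments. Membranes were then pelleted at 100 000g, resuspended in binding buffer, frozen in liquid nitrogen and stored. Radioligand was [³H]CCPA, with nonspecific binding defined by 1 mM theophylline.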

A further assay addresses T2, Adenosine receptor A3 (Homo sapiens, UniProt P0DMS8).
T2 sequence (P0DMS8 whole entry): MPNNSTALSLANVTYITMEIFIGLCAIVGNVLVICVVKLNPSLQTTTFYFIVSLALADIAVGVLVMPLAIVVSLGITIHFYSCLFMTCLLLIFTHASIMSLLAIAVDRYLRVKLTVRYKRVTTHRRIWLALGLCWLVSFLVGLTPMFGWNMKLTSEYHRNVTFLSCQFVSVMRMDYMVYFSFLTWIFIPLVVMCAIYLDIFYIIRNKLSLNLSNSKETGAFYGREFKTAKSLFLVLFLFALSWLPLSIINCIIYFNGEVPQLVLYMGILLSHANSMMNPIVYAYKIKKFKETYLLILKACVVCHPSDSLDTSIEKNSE
The assay can be described thus: Displacement of [3H]NECA from human adenosine A3 receptor expressed in CHO cells. Type of assay: cell-based. The essentials:
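Radioligand [³H]NECA was used on membranes from stably transfected CHO cells, prepared by a 1000g clearing spin then pelleting at 100 000g. Pellets were resuspended in binding buffer, frozen in liquid nitrogen and stored. Nonspecific binding was defined with 100 μM R-PIA.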

For assay [3], the target named is Adenosine receptors; A1 & A3 (Homo sapiens) (UniProt P30542+P0DMS8). The assay can be described thus: Selectivity ratio of Ki for human adenosine A1 receptor expressed in CHO cells to Ki for human adenosine A3 receptor expressed in CHO cells. In kind it is cell-based.
The target in the next assay is T3, Adenosine receptor A2b (Homo sapiens, UniProt P29275).
T3 sequence (P29275 whole entry): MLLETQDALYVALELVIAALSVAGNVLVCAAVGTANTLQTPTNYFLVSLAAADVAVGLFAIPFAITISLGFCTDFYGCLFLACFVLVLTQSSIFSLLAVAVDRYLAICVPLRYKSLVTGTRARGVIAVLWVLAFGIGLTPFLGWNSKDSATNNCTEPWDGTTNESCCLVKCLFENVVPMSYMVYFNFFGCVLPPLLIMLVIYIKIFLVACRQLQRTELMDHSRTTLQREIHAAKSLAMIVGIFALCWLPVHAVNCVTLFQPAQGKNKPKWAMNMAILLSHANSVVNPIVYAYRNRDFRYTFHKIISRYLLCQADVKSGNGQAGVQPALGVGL
The assay can be described thus: Antagonist activity at human adenosine A2B receptor expressed in CHO cells assessed as inhibition of NECA-stimulated adenylyl cyclase activity. In kind it is functional, cell-based. The essentials: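 Membranes from stably transfected CHO cells, made with a single high-speed centrifugation of the homogenate. Incubated 20 min with about 150 000 cpm [α-³²P]ATP, in a mixture without EGTA and NaCl. IC50 for concentration-dependent inhibition of NECA-stimulated adenylyl cyclase was fitted with the Hill equation and converted to Ki by Cheng–Prusoff.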

Chain of Adenosine receptor A2a (P29274 whole entry): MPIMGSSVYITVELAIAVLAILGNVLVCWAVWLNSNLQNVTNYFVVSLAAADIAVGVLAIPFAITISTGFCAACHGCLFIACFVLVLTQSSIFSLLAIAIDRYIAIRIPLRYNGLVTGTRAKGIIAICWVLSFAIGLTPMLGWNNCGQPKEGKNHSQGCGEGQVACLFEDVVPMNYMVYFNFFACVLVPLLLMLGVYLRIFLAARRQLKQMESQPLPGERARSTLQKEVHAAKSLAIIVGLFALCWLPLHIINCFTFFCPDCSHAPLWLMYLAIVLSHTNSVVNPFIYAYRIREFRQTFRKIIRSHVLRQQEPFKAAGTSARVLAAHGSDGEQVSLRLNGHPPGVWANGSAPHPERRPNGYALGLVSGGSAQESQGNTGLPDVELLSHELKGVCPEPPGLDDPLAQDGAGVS

Turning to `CCOC(=O)c1cnc(N(C)C)n2nc(-c3ccco3)nc12`, the figures for the Ratio Ki (in the assay with CHO [1]; in the assay on CHO [2]; in assay [3]) were 2.07, 23.6 and 48.7, respectively. In addition, the Ki on Adenosine receptor A2a is 6480 nM; on Adenosine receptor A1, 13400 nM; at Adenosine receptor A3, 275 nM; at Adenosine receptor A2b it was more than 10 µM.
Regarding `CC(C)Nc1ncc(C(=O)O)c2nc(-c3ccco3)nn12`, the values for the Ratio Ki (with CHO [1]; in the assay with CHO [2]; in assay [3]) were 0.59, 0.44 and 0.26, respectively. Besides, the Ki at Adenosine receptor A2a was 7660 nM; at Adenosine receptor A1, 4490 nM; on Adenosine receptor A3 it was 17500 nM; on Adenosine receptor A2b, more than 10 µM.
Regarding `CCCCC(CC)CNc1ncc(C(=O)O)c2nc(-c3ccco3)nn12` (centres undefined), the values for the Ratio Ki (in the assay on CHO [1]; with CHO [2]; in assay [3]) were 0.05, 2.06 and 0.11, respectively. In addition, the Ki at Adenosine receptor A2a was 33800 nM; on Adenosine receptor A1, 1780 nM; on Adenosine receptor A3 it was 16400 nM; at Adenosine receptor A2b, more than 10 µM.
Turning to `CCOC(=O)c1cnc(N)n2nc(-c3ccco3)nc12`, the Ratio Ki in the assay on CHO [1] is 55.7; in the assay on CHO [2], 0.01; in assay [3] it was 0.78. For the same compound, the Ki on Adenosine receptor A2a was 3.32 nM; on Adenosine receptor A1, 185 nM; on Adenosine receptor A3, 238 nM; at Adenosine receptor A2b it was 1.11 µM.
Consider `O=C(O)c1cnc(NCc2ccccc2)n2nc(-c3ccco3)nc12`, for which the Ratio Ki came to 1.39 in the assay on CHO [1], 1.64 in the assay on CHO [2] and 2.28 in assay [3]. The Ki on Adenosine receptor A2a is 3660 nM; at Adenosine receptor A1, 5090 nM; at Adenosine receptor A3, 2230 nM; on Adenosine receptor A2b, more than 10 µM.
For the compound `CNC(=O)c1cnc(NCc2ccc(OC)c(OC)c2)n2nc(-c3ccco3)nc12`, the Ratio Ki was found to be 16.6 in the assay with CHO [1], 0.09 in the assay on CHO [2] and 1.52 in assay [3]. Also, the Ki was 25.8 nM at Adenosine receptor A2a, 428 nM at Adenosine receptor A1, 282 nM at Adenosine receptor A3 and 2.49 µM on Adenosine receptor A2b.
`CCOC(=O)c1cnc(NCC2CCCCC2)n2nc(-c3ccco3)nc12`: the figures for the Ratio Ki (with CHO [1]; with CHO [2]; in assay [3]) were 3.57, 2.94 and 10.5, respectively. For the same compound, the Ki is 121 nM on Adenosine receptor A2a, 432 nM at Adenosine receptor A1, 41.2 nM at Adenosine receptor A3 and more than 10 µM on Adenosine receptor A2b.
Regarding `O=C(O)c1cnc(NCc2ccc(F)cc2)n2nc(-c3ccco3)nc12`, the Ratio Ki with CHO [1] was more than 15.6; in the assay with CHO [2] it was 0.46; in assay [3], more than 7.14. Further, the Ki at Adenosine receptor A2a is 6390 nM; at Adenosine receptor A1, more than 100000 nM; at Adenosine receptor A3, 14000 nM; on Adenosine receptor A2b, more than 30 µM.
As to `CCOC(=O)c1cnc(NCc2ccccc2)n2nc(-c3ccco3)nc12`, the Ratio Ki in the assay with CHO [1] was found to be 29.4; with CHO [2], 3.2; in assay [3], 94. Besides, the Ki came to 32 nM on Adenosine receptor A2a, 940 nM on Adenosine receptor A1, 10 nM on Adenosine receptor A3 and 2.51 µM at Adenosine receptor A2b.
As to `CCOC(=O)c1cnc(NC)n2nc(-c3ccco3)nc12`, the Ratio Ki in the assay on CHO [1] came to 9.4; with CHO [2], 25.1; in assay [3], 236. For the same compound, the inhibitory constant (Ki) is 104 nM on Adenosine receptor A2a, 978 nM at Adenosine receptor A1, 4.14 nM on Adenosine receptor A3 and 2.45 µM on Adenosine receptor A2b.
For `O=C(O)c1cnc(NC2CC2)n2nc(-c3ccco3)nc12`, the Ratio Ki is 1.86 in the assay with CHO [1], 3.61 with CHO [2] and 6.73 in assay [3]. The Ki was 596 nM at Adenosine receptor A2a, 1110 nM at Adenosine receptor A1, 165 nM on Adenosine receptor A3 and more than 10 µM on Adenosine receptor A2b.
Consider `O=C(O)c1cnc(NCc2ccc(-c3ccccc3)cc2)n2nc(-c3ccco3)nc12`, for which the values for the Ratio Ki (in the assay with CHO [1]; with CHO [2]; in assay [3]) were less than 0.3, more than 3.53 and 1.06, respectively. The Ki at Adenosine receptor A2a is more than 100000 nM; on Adenosine receptor A1, 30100 nM; at Adenosine receptor A3 it was 28300 nM; at Adenosine receptor A2b, more than 30 µM.
Take `CCOC(=O)c1cnc(NC2CCC2)n2nc(-c3ccco3)nc12`: the Ratio Ki was 2.6 in the assay with CHO [1], 2.47 with CHO [2] and 6.42 in assay [3]. For the same compound, the Ki on Adenosine receptor A2a was 28.9 nM; at Adenosine receptor A1 it was 75.2 nM; on Adenosine receptor A3, 11.7 nM; on Adenosine receptor A2b, more than 3 µM.
Take `O=C(Nc1ccccc1)Nc1ncc(C(=O)NCCc2ccccc2)c2nc(-c3ccco3)nn12`: the Ratio Ki in the assay on CHO [1] was 7.1; in the assay on CHO [2], 0.04; in assay [3], 0.27. In addition, the Ki at Adenosine receptor A2a was 51.4 nM; at Adenosine receptor A1, 365 nM; on Adenosine receptor A3, 1350 nM; at Adenosine receptor A2b it was more than 30 µM.
Consider `CCOC(=O)c1cnc(NC2CC2)n2nc(-c3ccco3)nc12`, for which the Ratio Ki was found to be 1.62 with CHO [1], 3.93 with CHO [2] and 6.38 in assay [3]. In addition, the inhibition constant Ki on Adenosine receptor A2a turned out to be 37.4 nM; at Adenosine receptor A1 it was 60.7 nM; on Adenosine receptor A3 it was 9.52 nM; at Adenosine receptor A2b, 2.26 µM.
On to `CCOC(=O)c1cnc(N2CCOCC2)n2nc(-c3ccco3)nc12`, for which the Ratio Ki in the assay on CHO [1] is more than 5.68; in the assay with CHO [2], 2.02; in assay [3] it was more than 11.5. Also, the Ki was 17600 nM at Adenosine receptor A2a, more than 100000 nM on Adenosine receptor A1, 8700 nM on Adenosine receptor A3 and more than 10 µM at Adenosine receptor A2b.
As to `COc1ccc(CNc2ncc(C(=O)O)c3nc(-c4ccco4)nn23)cc1`, the Ratio Ki came out at 0.46 in the assay with CHO [1], 2.25 with CHO [2] and 1.04 in assay [3]. Also, the Ki on Adenosine receptor A2a is 12400 nM; at Adenosine receptor A1, 5760 nM; on Adenosine receptor A3 it was 5520 nM; at Adenosine receptor A2b, more than 30 µM.
On to `CCNc1ncc(C(=O)OCC)c2nc(-c3ccco3)nn12`, for which the Ratio Ki in the assay on CHO [1] was found to be 3.22; with CHO [2] it was 15.2; in assay [3], 49.1. Further, the Ki at Adenosine receptor A2a was 50.3 nM; at Adenosine receptor A1, 162 nM; on Adenosine receptor A3, 3.3 nM; at Adenosine receptor A2b it was 3.06 µM.
`CCOC(=O)c1cnc(NCc2ccc(C(F)(F)F)cc2)n2nc(-c3ccco3)nc12`: the Ratio Ki worked out at 7.61 with CHO [1], 0.65 with CHO [2] and 4.92 in assay [3]. For the same compound, the Ki was 209 nM on Adenosine receptor A2a, 1590 nM on Adenosine receptor A1, 323 nM on Adenosine receptor A3 and 2.04 µM at Adenosine receptor A2b.
On to `CCOC(=O)c1cnc(NCc2ccc(C)cc2)n2nc(-c3ccco3)nc12`, for which the Ratio Ki was found to be 11 in the assay on CHO [1], 2.17 in the assay with CHO [2] and 23.9 in assay [3]. For the same compound, the Ki at Adenosine receptor A2a was found to be 122 nM; at Adenosine receptor A1, 1340 nM; on Adenosine receptor A3, 56.1 nM; at Adenosine receptor A2b, 10 µM.
With `CCOC(=O)c1cnc(N2CCCC2)n2nc(-c3ccco3)nc12`, the Ratio Ki in the assay on CHO [1] is 1.53; in the assay on CHO [2] it was 12.2; in assay [3] it was 18.7. Also, the Ki on Adenosine receptor A2a was 10200 nM; on Adenosine receptor A1, 15600 nM; at Adenosine receptor A3, 836 nM; at Adenosine receptor A2b, more than 10 µM.
Take `CCOC(=O)c1cnc(NC(=O)Cc2ccccc2)n2nc(-c3ccco3)nc12`: the Ratio Ki in the assay with CHO [1] was more than 2.34; with CHO [2], 16.5; in assay [3], more than 38.6. For the same compound, the Ki on Adenosine receptor A2a is 42700 nM; on Adenosine receptor A1 it was more than 100000 nM; on Adenosine receptor A3 it was 2590 nM; on Adenosine receptor A2b it was more than 30 µM.
